# Measurements: ChEMBL document CHEMBL2440113, “Synthesis, radiofluorination, and in vivo evaluation of novel fluorinated and iodinated radiotracers for PET imaging and targeted radionuclide therapy of melanoma” (J Med Chem, 2013)
# Key:
# [1] = Ratio of drug level in tumor to blood in C57BL/6J mouse harboring mouse B16-Bl6 cells at 9 to 12 MBq, iv after 3 hrs by PET analysis; assay type: ADME, organism-based
# Procedure, shortened: (§1)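 Ex vivo biodistribution. C57BL/6J mice bearing subcutaneous B16Bl6 tumours (3x10⁵ cells, shoulder), day 10 or 14, received [18F]tracer iv (9-12 MBq). They were killed by CO₂ at 1, 2 or 3 h. Tumours and organs were excised, weighed and gamma-counted. Results are decay-corrected % ID/g; ratios are tumour over tissue. n=3-6 per group; mean ± SD.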
# Lung [2] = test: Biodistribution in lung of C57BL/6J mouse harboring mouse B16-Bl6 cells at 9 to 12 MBq, iv after 3 hrs by PET analysis; assay type: ADME, organism-based; conditions: in vivo
# Procedure, shortened: (§2)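 Ex vivo dissection in B16Bl6-bearing C57BL/6J mice (3x10⁵ cells s.c. right shoulder), done at day 10 or 14 after implantation. The ¹⁸F tracer was given i.v. at 9-12 MBq. Mice were killed by CO₂ at 1, 2 or 3 h. Tumor, organs and tissues were excised, weighed and gamma-counted, then decay-corrected and expressed as %ID/g. n=3-6 per group; mean ± SD.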
# Mus musculus [3] = test: Biodistribution in cecum of C57BL/6J mouse harboring mouse B16-Bl6 cells at 9 to 12 MBq, iv after 3 hrs by PET analysis; assay type: ADME, organism-based, Caecum; conditions: in vivo; procedure, shortened: as §2
# Mus musculus [4] = test: Biodistribution in small intestine of C57BL/6J mouse harboring mouse B16-Bl6 cells at 9 to 12 MBq, iv after 3 hrs by PET analysis; assay type: ADME, organism-based; conditions: in vivo; procedure, shortened: as §2
# Blood [5] = test: Biodistribution in blood of C57BL/6J mouse harboring mouse B16-Bl6 cells at 9 to 12 MBq, iv after 3 hrs by PET analysis; assay type: ADME, organism-based; conditions: in vivo; procedure, shortened: as §2
# Mus musculus [6] = test: Biodistribution in eyes of C57BL/6J mouse harboring mouse B16-Bl6 cells at 9 to 12 MBq, iv after 3 hrs by PET analysis; assay type: ADME, organism-based, Eye; conditions: in vivo; procedure, shortened: as §2
# Mus musculus [7] = test: Biodistribution in tumor of C57BL/6J mouse harboring mouse B16-Bl6 cells at 9 to 12 MBq, iv after 3 hrs by PET analysis; assay type: ADME, organism-based, Neoplasm; conditions: in vivo; procedure, shortened: as §1
# Brain = test: Biodistribution in brain of C57BL/6J mouse harboring mouse B16-Bl6 cells at 9 to 12 MBq, iv after 2 hrs by PET analysis; assay type: ADME, organism-based; conditions: in vivo; procedure, shortened: as §2
# Heart [8] = test: Biodistribution in heart of C57BL/6J mouse harboring mouse B16-Bl6 cells at 9 to 12 MBq, iv after 2 hrs by PET analysis; assay type: ADME, organism-based; conditions: in vivo; procedure, shortened: as §2
# Lung [9] = test: Biodistribution in lung of C57BL/6J mouse harboring mouse B16-Bl6 cells at 9 to 12 MBq, iv after 2 hrs by PET analysis; assay type: ADME, organism-based; conditions: in vivo; procedure, shortened: as §2
# Kidney [10] = test: Biodistribution in kidney of C57BL/6J mouse harboring mouse B16-Bl6 cells at 9 to 12 MBq, iv after 2 hrs by PET analysis; assay type: ADME, organism-based; conditions: in vivo; procedure, shortened: as §2
# Liver [11] = test: Biodistribution in liver of C57BL/6J mouse harboring mouse B16-Bl6 cells at 9 to 12 MBq, iv after 2 hrs by PET analysis; assay type: ADME, organism-based; conditions: in vivo; procedure, shortened: as §2
# Zone of skin [12] = test: Biodistribution in skin of C57BL/6J mouse harboring mouse B16-Bl6 cells at 9 to 12 MBq, iv after 2 hrs by PET analysis; assay type: ADME, organism-based; conditions: in vivo; procedure, shortened: as §2
# Mus musculus [13] = test: Biodistribution in eyes of C57BL/6J mouse harboring mouse B16-Bl6 cells at 9 to 12 MBq, iv after 2 hrs by PET analysis; assay type: ADME, organism-based, Eye; conditions: in vivo; procedure, shortened: as §2
# Bone [14] = test: Biodistribution in bones of C57BL/6J mouse harboring mouse B16-Bl6 cells at 9 to 12 MBq, iv after 2 hrs by PET analysis; assay type: ADME, organism-based, Bone element; conditions: in vivo; procedure, shortened: as §2
# Nucleic Acid [15] = test: Ratio of drug level in tumor to bone in C57BL/6J mouse harboring mouse B16-Bl6 cells at 9 to 12 MBq, iv after 1 hr by PET analysis; assay type: ADME, organism-based; conditions: in vivo; procedure, shortened: as §1
# Nucleic Acid [16] = test: Ratio of drug level in tumor to muscle in C57BL/6J mouse harboring mouse B16-Bl6 cells at 9 to 12 MBq, iv after 1 hr by PET analysis; assay type: ADME, organism-based; conditions: in vivo; procedure, shortened: as §1
# Heart [17] = test: Biodistribution in heart of C57BL/6J mouse harboring mouse B16-Bl6 cells at 9 to 12 MBq, iv after 1 hr by PET analysis; assay type: ADME, organism-based; conditions: in vivo; procedure, shortened: as §2
# Spleen = test: Biodistribution in spleen of C57BL/6J mouse harboring mouse B16-Bl6 cells at 9 to 12 MBq, iv after 1 hr by PET analysis; assay type: ADME, organism-based; conditions: in vivo; procedure, shortened: as §2
# Kidney [18] = test: Biodistribution in kidney of C57BL/6J mouse harboring mouse B16-Bl6 cells at 9 to 12 MBq, iv after 1 hr by PET analysis; assay type: ADME, organism-based; conditions: in vivo; procedure, shortened: as §2
# Mus musculus [19] = test: Biodistribution in cecum of C57BL/6J mouse harboring mouse B16-Bl6 cells at 9 to 12 MBq, iv after 1 hr by PET analysis; assay type: ADME, organism-based, Caecum; conditions: in vivo; procedure, shortened: as §2
# Mus musculus [20] = test: Biodistribution in colon and feces of C57BL/6J mouse harboring mouse B16-Bl6 cells at 9 to 12 MBq, iv after 1 hr by PET analysis; assay type: ADME, organism-based; conditions: in vivo; procedure, shortened: as §2
# Zone of skin [21] = test: Biodistribution in skin of C57BL/6J mouse harboring mouse B16-Bl6 cells at 9 to 12 MBq, iv after 1 hr by PET analysis; assay type: ADME, organism-based; conditions: in vivo; procedure, shortened: as §2
# Liver [22] = test: Biodistribution in liver of C57BL/6J mouse harboring mouse B16-Bl6 cells at 9 to 12 MBq, iv after 1 hr by PET analysis; assay type: ADME, organism-based; conditions: in vivo; procedure, shortened: as §2
# Blood [23] = test: Biodistribution in blood of C57BL/6J mouse harboring mouse B16-Bl6 cells at 9 to 12 MBq, iv after 1 hr by PET analysis; assay type: ADME, organism-based; conditions: in vivo; procedure, shortened: as §2
# Bone [24] = test: Biodistribution in bones of C57BL/6J mouse harboring mouse B16-Bl6 cells at 9 to 12 MBq, iv after 1 hr by PET analysis; assay type: ADME, organism-based, Bone element; conditions: in vivo; procedure, shortened: as §2
# Muscle tissue = test: Biodistribution in muscle of C57BL/6J mouse harboring mouse B16-Bl6 cells at 8 to 12 MBq, iv after 1 hr by PET analysis; assay type: ADME, organism-based; conditions: in vivo
# Procedure, shortened: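 C57BL/6J mice were inoculated s.c. on the right shoulder with 3x10⁵ B16Bl6 cells in PBS under isoflurane, and imaged at day 10 or 14 (tumor volume 431.8 ± 154.3 mm³). The ¹⁸F tracer was given i.v. via tail vein, 8-12 MBq (methods: 9-12 MBq/0.15 mL). Under ketamine/xylazine i.p., a 25-min whole-body static PET scan ran at 1 h. ROI %ID/g = counts/g/min ÷ injected dose. n=2-8; mean ± SD.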
# Mus musculus [25] = test: Ratio of drug level in tumor to bone in C57BL/6J mouse harboring mouse B16-Bl6 cells at 9 to 12 MBq, iv after 3 hrs by PET analysis; conditions: in vivo
# Mus musculus [26] = test: Ratio of drug level in tumor to blood in C57BL/6J mouse harboring mouse B16-Bl6 cells at 9 to 12 MBq, iv after 2 hrs by PET analysis; conditions: tumour
# Mus musculus [27] = test: Ratio of drug level in tumor to muscle in C57BL/6J mouse harboring mouse B16-Bl6 cells at 9 to 12 MBq, iv after 3 hrs by PET analysis; conditions: in vivo
Kp at 3 h [1],Drug uptake (Lung [2]) [% ID/g],Drug uptake (Mus musculus [3]) [% ID/g],Drug uptake (Mus musculus [4]) [% ID/g],Drug uptake (Blood [5]) [% ID/g],Drug uptake (Mus musculus [6]) [% ID/g],Drug uptake (Mus musculus [7]) [% ID/g],Drug uptake (Brain) [% ID/g],Drug uptake (Heart [8]) [% ID/g],Drug uptake (Lung [9]) [% ID/g],Drug uptake (Kidney [10]) [% ID/g],Drug uptake (Liver [11]) [% ID/g],Drug uptake (Zone of skin [12]) [% ID/g],Drug uptake (Mus musculus [13]) [% ID/g],Drug uptake (Bone [14]) [% ID/g],Ratio (Nucleic Acid [15]),Ratio (Nucleic Acid [16]),Drug uptake (Heart [17]) [% ID/g],Drug uptake (Spleen) [% ID/g],Drug uptake (Kidney [18]) [% ID/g],Compound,further results
5.27,2.37,29.31,18.62,0.99,13.43,6.76,1.03,1.7,1.72,3.52,2.31,0.94,12.1,2.13,5.35,9.48,1.58,2.35,3.6,CCN(CCNC(=O)c1cnc2cc(I)ccc2n1)CCOCCOCCOCCOCCOCCOCCOCC[18F],Drug uptake (Mus musculus [19]): 6.37 % ID/g; Drug uptake (Mus musculus [20]): 7.39 % ID/g; Drug uptake (Zone of skin [21]): 1.22 % ID/g; Drug uptake (Liver [22]): 2.02 % ID/g; Drug uptake (Blood [23]): 1.15 % ID/g; Drug uptake (Bone [24]): 1.82 % ID/g; Drug uptake (Muscle tissue): 1.01 % ID/g; Ratio (Mus musculus [25]): 2.16; Ratio (Mus musculus [26]): 4.01; Ratio (Mus musculus [27]): 6.64
14.4,1.6,10.79,3.91,0.8,17.96,11.55,1.39,2.14,1.65,2.18,1.88,1.51,18.17,1.96,10.11,12.12,2.72,3.72,3.46,CCN(CCNC(=O)c1cnc2cc(I)ccc2n1)CCOCCOCCOCC[18F],Drug uptake (Mus musculus [19]): 7.27 % ID/g; Drug uptake (Mus musculus [20]): 7.17 % ID/g; Drug uptake (Zone of skin [21]): 1.44 % ID/g; Drug uptake (Liver [22]): 2.56 % ID/g; Drug uptake (Blood [23]): 1.42 % ID/g; Drug uptake (Bone [24]): 1.4 % ID/g; Drug uptake (Muscle tissue): 1.37 % ID/g; Ratio (Mus musculus [25]): 3.7; Ratio (Mus musculus [26]): 12.19; Ratio (Mus musculus [27]): 14.46
